Measured values as given in ChEMBL document CHEMBL3352185, “Design, synthesis, and antibacterial properties of dual-ligand inhibitors of acetyl-CoA carboxylase” (2014).
Converted amounts (≈) assume the structure as drawn. The source made the active and inactive calls. The rule behind the calls is not given here.

How the values were obtained:
[1] = system: Pseudomonas aeruginosa; assay: Antibacterial activity against wild type Pseudomonas aeruginosa PAO1 after 18 to 24 hrs by two-fold broth microdilution method; assay type: functional
Summary of the method: (§1)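 CLSI broth microdilution in cation-adjusted Mueller Hinton (MHII) broth. Strains streaked on agar and grown overnight at 35 °C. […] Value is the MIC.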

[2] = system: Escherichia coli; assay: Ratio of MPC for Escherichia coli D21 tolC deletion mutant to MIC for Escherichia coli D21 tolC deletion mutant; assay type: functional
Summary of the method: (§2)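 Single-step selection on MHII agar: compound added to molten agar cooled to 55 °C, at 2-fold increasing concentrations. Overnight MHII broth culture of E. coli tolC concentrated by centrifugation; 4 × 10^9 CFU plated per plate, CFU counted by serial dilution. Plates monitored for resistant colonies. MPC is the lowest consecutive concentration fully suppressing resistant mutants. Ratio is MPC to broth microdilution MIC.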

[3] = system: Escherichia coli; assay: Antibacterial activity against Escherichia coli D21 IpxC101 deletion mutant after 18 to 24 hrs by two-fold broth microdilution method; assay type: functional; summary of the method: as §1
[4] = system: Escherichia coli; assay: Antibacterial activity against Escherichia coli D21 tolC deletion mutant assessed as mutant prevention concentration after 18 to 24 hrs by two-fold broth microdilution method; assay type: functional; summary of the method: as §2
[5] = system: Staphylococcus aureus; assay: microbe, parasite or virus in culture; conditions: ATCC 29213
[6] = system: Enterococcus faecalis; assay: Antibacterial activity against wild type Enterococcus faecalis ATCC 29212 after 18 to 24 hrs by two-fold broth microdilution method; assay type: functional
Summary of the method: (§3)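 MICs were determined by CLSI broth microdilution in cation-adjusted Mueller Hinton (MHII) broth. Organisms were first streaked on agar and grown overnight at 35 °C. Compounds were dissolved in 100% DMSO and tested as 2-fold serial dilutions. A standardized inoculum was incubated with compound for 18−24 h at 35 °C. The norA strain is an otherwise isogenic S. aureus carrying a gain-of-function NorA mutation.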

[7] = system: Escherichia coli; assay: Antibacterial activity against wild type Escherichia coli D21 after 18 to 24 hrs by two-fold broth microdilution method; assay type: functional; summary of the method: as §1
[8] = system: Escherichia coli; assay: Antibacterial activity against Escherichia coli D21 tolC deletion mutant after 18 to 24 hrs by two-fold broth microdilution method; assay type: functional; summary of the method: as §1
[9] = system: Escherichia coli; assay: Antibacterial activity against Escherichia coli D21 IpxC101/tolC deletion mutant after 18 to 24 hrs by two-fold broth microdilution method; assay type: functional; summary of the method: as §1
[10] = system: Staphylococcus epidermidis; assay: Antibacterial activity against wild type Staphylococcus epidermidis ATCC 35984 after 18 to 24 hrs by two-fold broth microdilution method; assay type: functional; summary of the method: as §3
[11] = system: Staphylococcus aureus; assay: microbe, parasite or virus in culture; conditions: ATCC 29213; remark: listed apart in the source
[12] = system: Pseudomonas aeruginosa; assay: Antibacterial activity against Pseudomonas aeruginosa PAO1 mexAB/mexCD/mexXY/mexHI/opmH deletion mutant after 18 to 24 hrs by two-fold broth microdilution method
[13] = system: Staphylococcus aureus; assay: Antibacterial activity against moiramide-resistant Staphylococcus aureus ATCC 29213 after 18 to 24 hrs by two-fold broth microdilution method; assay type: functional; summary of the method: as §1
[14] = system: Escherichia coli; assay: Antibacterial activity against moiramide-resistant Escherichia coli D21 tolC deletion mutant after 18 to 24 hrs by two-fold broth microdilution method; assay type: functional; summary of the method: as §1
[15] = system: Escherichia coli; assay: Competitive inhibition of Escherichia coli acetyl-CoA carboxylase using acetyl-CoA as substrate in presence of ATP
Summary of the method: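 ACC holoenzyme activity was measured with a pyruvate kinase/lactate dehydrogenase coupled assay. Mix: 0.5 mM phosphoenolpyruvate, 0.2 mM NADH, 20 mM MgCl2, 15 mM bicarbonate, 100 mM HEPES pH 8.0. ATP was fixed at 5 μM, acetyl-CoA was varied from 50 to 1000 μM, and inhibitor was used at fixed increasing concentrations. Initial velocities were fitted to a competitive equation to give Kis.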

[16] = system: Escherichia coli; assay: Non competitive inhibition of Escherichia coli acetyl-CoA carboxylase using acetyl-CoA as substrate in presence of ATP
[17] = system: Escherichia coli; assay: Antibacterial activity against Escherichia coli JM109 at 1 to 100 uM after 4 hrs by UV-Vis spectrophotometry; assay type: functional, organism-based
Summary of the method: (§4)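 E. coli JM109 was grown overnight in LB at 37 °C, then diluted into fresh LB tubes. Tubes received compound from a DMSO stock at final 1, 10, 50 or 100 μM, with or without polymyxin B nonapeptide at final 0.5, 1, 5 or 10 μg/mL. Tubes were incubated 4 h at 37 °C and growth was read as absorbance at 600 nm.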

[18] = system: Escherichia coli; assay: Antibacterial activity against Escherichia coli JM109 at 1 to 100 uM after 4 hrs by UV-Vis spectrophotometry in presence of PBMN; assay type: functional, organism-based; summary of the method: as §4
[19] = system: Escherichia coli; assay: Selectivity ratio of MIC for moiramide-resistant Escherichia coli D21 tolC deletion mutant to MIC for Escherichia coli D21 tolC deletion mutant; assay type: functional
[20] = system: Staphylococcus aureus; assay: Selectivity ratio of MIC for moiramide-resistant Staphylococcus aureus ATCC 29213 to MIC for Staphylococcus aureus ATCC 29213; assay type: functional
[21] = system: Escherichia coli; assay: Inhibition of Escherichia coli acetyl-CoA carboxylase
Summary of the method: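 Purified ACC complex was assayed by PK/LDH-coupled NADH oxidation in 100 mM HEPES pH 8.0, with 20 mM MgCl2 and 15 mM bicarbonate. One series varied ATP (0.8–56 μM) at 0.2 mM acetyl-CoA; the other varied acetyl-CoA (50–1000 μM) at 5 μM ATP. Each series was run at fixed increasing inhibitor levels. Kis and Kii came from fits to competitive or noncompetitive rate equations.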

[22] = system: Escherichia coli; assay: Competitive inhibition of Escherichia coli biotin carboxylase

| Compound | MIC [1] [µg/mL] | Ratio [2] | MIC [3] [µg/mL] | Activity [4] [mg/L] | MIC [5] [µg/mL] | MIC [6] [µg/mL] | MIC [7] [µg/mL] | MIC ([8]; Escherichia coli, D21) [µg/mL] | MIC [9] [µg/mL] | MIC [10] [µg/mL] | MIC [11] [µg/mL] | MIC [12] [µg/mL] | MIC [13] [µg/mL] | MIC [14] [µg/mL] | Kis [15] [nM] | Kii [16] [nM] | Kis [16] [nM] | also measured |
| --- | --- | --- | --- | --- | --- | --- | --- | --- | --- | --- | --- | --- | --- | --- | --- | --- | --- | --- |
| CO[C@H]1/C=C/O[C@@]2(C)Oc3c(C)c(O)c4c(O)c(c(/C=N/N5CCN(C)CC5)c(O)c4c3C2=O)NC(=O)/C(C)=C\C=C\[C@H](C)[C@H](O)[C@@H](C)[C@@H](O)[C@@H](C)[C@H](OC(C)=O)[C@@H]1C [RIFAMPIN] | 31 (≈ 37.7 µM) | >8 | 0.06 (≈ 0.0729 µM) | >64 | ≤ 0.03 | 0.5 (≈ 0.608 µM) | 31 (≈ 37.7 µM) | 8 (≈ 9.72 µM) | 0.5 (≈ 0.608 µM) | ≤ 0.03 | ≤ 0.03 | 31 (≈ 37.7 µM) | – | – | – | – | – | Activity [8]: >64 mg/L |
| CC(C)[C@H](NC(=O)C[C@H](NC(=O)CCCCCCCOc1ccc(CN(Cc2ccccc2)C(=O)c2cnc(N)o2)cc1)c1ccccc1)C(=O)[C@@H]1C(=O)NC(=O)[C@H]1C | > 64 | 8 | – | 64 | 4 (≈ 4.96 µM) | 4 (≈ 4.96 µM) | > 64 | 8 (≈ 9.91 µM) | 4 (≈ 4.96 µM) | 1 (≈ 1.24 µM) | 4 (≈ 4.96 µM) | – | > 64 | 16 (≈ 19.8 µM) | 5.5 | 9.6 | 16.9 | – |
| O=C(N[C@H](CO)[C@H](O)c1ccc([N+](=O)[O-])cc1)C(Cl)Cl [CHLORAMPHENICOL] | > 64 | – | 4 (≈ 12.4 µM) | – | 8 (≈ 24.8 µM) | 8 (≈ 24.8 µM) | 8 (≈ 24.8 µM) | 1 (≈ 3.09 µM) | 1 (≈ 3.09 µM) | 8 (≈ 24.8 µM) | 8 (≈ 24.8 µM) | 2 (≈ 6.19 µM) | – | – | – | – | – | – |
| NC[C@H]1O[C@H](O[C@H]2[C@H](O)[C@@H](O[C@H]3O[C@H](CO)[C@@H](O)[C@H](N)[C@H]3O)[C@H](N)C[C@@H]2N)[C@H](O)[C@@H](O)[C@@H]1O [KANAMYCIN] | 128 (≈ 264 µM) | – | 1 (≈ 2.06 µM) | – | 4 (≈ 8.26 µM) | 31 (≈ 64 µM) | 2 (≈ 4.13 µM) | 2 (≈ 4.13 µM) | 0.5 (≈ 1.03 µM) | > 128 | 4 (≈ 8.26 µM) | 64 (≈ 132 µM) | 2 (≈ 4.13 µM) | 0.5 (≈ 1.03 µM) | – | – | – | – |
| CC(C)[C@H](NC(=O)C[C@H](NC(=O)CCCCCCCCCCCCCCCOc1ccc(CN(Cc2ccccc2)C(=O)c2cnc(N)o2)cc1)c1ccccc1)C(=O)[C@@H]1C(=O)NC(=O)[C@H]1C | > 64 | – | – | – | > 64 | > 64 | > 64 | – | – | > 64 | > 64 | – | – | – | 5.2 | 33.7 | 28.7 | Activity [17]: inactive; Activity [18]: Active |
| C/C=C/C=C/C(=O)N[C@@H](CC(=O)N[C@H](C(=O)[C@@H]1C(=O)NC(=O)[C@H]1C)C(C)C)c1ccccc1 | > 64 | 32 | 4 (≈ 8.82 µM) | 16 | 1 (≈ 2.2 µM) | 8 (≈ 17.6 µM) | > 64 | 0.5 (≈ 1.1 µM) | 0.5 (≈ 1.1 µM) | 0.24 (≈ 0.529 µM) | 4 (≈ 8.82 µM) | 8 (≈ 17.6 µM) | 8 (≈ 17.6 µM) | 4 (≈ 8.82 µM) | 7.9 | – | – | Ratio [19]: 8; Ratio [20]: 8; INH [21]: 5 nM |
| Nc1ncc(C(=O)N(Cc2ccccc2)Cc2ccccc2)o1 | > 64 | >8 | – | >128 | > 64 | > 64 | > 64 | 16 (≈ 52.1 µM) | 16 (≈ 52.1 µM) | > 64 | > 64 | – | – | 8 (≈ 26 µM) | – | 900 | 400 | Kis [22]: 0.8 µM |
| GENTAMICIN | 2 | – | 0.12 | – | – | 8 | 0.1 | – | < 0.03 | 8 | – | – | – | – | – | – | – | MIC [8]: 0.24 µg/mL |
